Data published in ChEMBL document CHEMBL4312027, “Synthesis, characterization, and biological activity of a triphenylphosphonium-containing imidazolium salt against select bladder cancer cell lines” (Eur J Med Chem, 2020).
The source made the active and inactive calls. The rule behind the calls is not given here.

Key:
COLO 205 = assay: Growth inhibition of human COLO205 cells assessed as growth percent at 10 uM incubated for 48 hrs by sulforhodamine B assay relative to control; type: functional; settings: COLO 205, 48 h, read-out: Activity
J82 = assay: Anticlonogenic activity against human J82 cells assessed as decrease in colony formation at 250 to 500 uM incubated for 1 hr measured after culturing in normal medium for 10 days by crystal violet staining assay; type: functional, cell-based
Outline: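 Cells seeded at 500/well, treated 24 h later with 250 or 500 μM drug or vehicle for 1 h. Cells were then grown in normal media for 10 days, stained with 0.5% crystal violet in 20% MeOH/water at 4 °C for 5 min, washed, dried and imaged. Run in triplicate.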

U-251 = assay: Growth inhibition of human U251 cells assessed as growth percent at 10 uM incubated for 48 hrs by sulforhodamine B assay relative to control; type: functional; settings: U-251, 48 h, read-out: Activity
T47D = assay: Growth inhibition of human T47D cells assessed as growth percent at 10 uM incubated for 48 hrs by sulforhodamine B assay relative to control; type: functional; settings: read-out: Activity
OVCAR-4 = assay: Growth inhibition of human OVCAR4 cells assessed as growth percent at 10 uM incubated for 48 hrs by sulforhodamine B assay relative to control; type: functional; settings: OVCAR-4, 48 h, read-out: Activity
A498 = assay: Growth inhibition of human A498 cells assessed as growth percent at 10 uM incubated for 48 hrs by sulforhodamine B assay relative to control; type: functional; settings: A498, 48 h, read-out: Activity
NCI/ADR-RES = assay: Growth inhibition of human NCI/ADR-RES cells assessed as growth percent at 10 uM incubated for 48 hrs by sulforhodamine B assay relative to control; type: functional; settings: read-out: Activity
NCI-H522 = assay: Growth inhibition of human NCI-H522 cells assessed as growth percent at 10 uM incubated for 48 hrs by sulforhodamine B assay relative to control; type: functional; settings: NCI-H522, 48 h, read-out: Activity
HCC 2998 = assay: Growth inhibition of human HCC2998 cells assessed as growth percent at 10 uM incubated for 48 hrs by sulforhodamine B assay relative to control; type: functional; settings: HCC 2998, 48 h, read-out: Activity
TCC-SUP = assay: Growth inhibition of human TCCSUP cells measured after 1 hr by Celltiter-Glo luminescent cell viability assay; type: functional
Outline: (§1)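 Cells seeded 10000/well, 24 h, then exposed in ATCC-recommended medium to 62.5–2000 μM (two-fold steps) or vehicle for the set time (5–60 min), then normal medium. After 24 h, plates equilibrated 30 min at room temperature, CellTiter-Glo added, 2 min at room temperature, luminescence read. Survival relative to vehicle control; quadruplicate.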

SNB-19 = assay: Growth inhibition of human SNB19 cells assessed as growth percent at 10 uM incubated for 48 hrs by sulforhodamine B assay relative to control; type: functional; settings: SNB-19, 48 h, read-out: Activity
RT-112 [1] = assay: Growth inhibition of human RT112 cells measured after 1 hr by Celltiter-Glo luminescent cell viability assay; type: functional; settings: RT-112, 1 h; outline: as §1
UMUC3 = assay: Growth inhibition of human UM-UC-3 cells measured after 1 hr by Celltiter-Glo luminescent cell viability assay; type: functional; settings: UMUC3, 1 h; outline: as §1
SNB-75 = assay: Growth inhibition of human SNB75 cells assessed as growth percent at 10 uM incubated for 48 hrs by sulforhodamine B assay relative to control; type: functional; settings: SNB-75, 48 h, read-out: Activity
Mus musculus = assay: Antitumor activity against anesthetized BBN-induced bladder tumor mouse model assessed as increase in cleaved caspase 3 level in hyperplasia region at 1500 uM administered via intravesical instillation treated for 1 hr administered as 2 doses at 24 hrs interval and measured at 24 hrs after final treatment by hematoxylin and eosin staining based immunohistochemical analysis; type: functional, organism-based
HCT-15 = assay: Growth inhibition of human HCT15 cells assessed as growth percent at 10 uM incubated for 48 hrs by sulforhodamine B assay relative to control; type: functional; settings: HCT-15, 48 h, read-out: Activity
RT-112 [2] = assay: Growth inhibition of human RT112 cells at 1000 uM measured after 15 to 60 mins by Celltiter-Glo luminescent cell viability assay relative to control; type: functional; settings: read-out: GI; outline: as §1
[3] = Toxicity in anesthetized female mouse model assessed as inflammation at 750 to 1500 uM administered via intravesical instillation after bladder evacuation treated for 1 hr followed by repetition of the treatment after 24 hrs and measured at 24 hrs after final treatment; settings: in vivo, other
Outline: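 Female mice anesthetized, 1–3% isoflurane. Bladder evacuated, then 100 μL of 750 or 1500 μM in 10% DMSO/PBS (or vehicle) instilled by 24G angiocatheter. Catheter left in place for a 1 h dwell. Repeated after 24 h; mice sacrificed 24 h after final dose. Bladder histology read for urothelial height and layers.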

MDA-MB-468 = assay: Growth inhibition of human MDA-MB-468 cells assessed as growth percent at 10 uM incubated for 48 hrs by sulforhodamine B assay relative to control; type: functional; settings: MDA-MB-468, 48 h, read-out: Activity
UACC-62 = assay: Growth inhibition of human UACC62 cells assessed as growth percent at 10 uM incubated for 48 hrs by sulforhodamine B assay relative to control; type: functional; settings: UACC-62, 48 h, read-out: Activity
RT-4 = assay: Growth inhibition of human RT4 cells at 250 uM measured after 5 to 60 mins by Celltiter-Glo luminescent cell viability assay; type: functional, cell-based; outline: as §1
SK-MEL-28 = assay: Growth inhibition of human SK-MEL-28 cells assessed as growth percent at 10 uM incubated for 48 hrs by sulforhodamine B assay relative to control; type: functional; settings: SK-MEL-28, 48 h, read-out: Activity
KM12 = assay: Growth inhibition of human KM12 cells assessed as growth percent at 10 uM incubated for 48 hrs by sulforhodamine B assay relative to control; type: functional; settings: KM12, 48 h, read-out: Activity
RT-112 [4] = assay: Induction of mitochondrial membrane depolarization in human RT112 cells at 200 uM measured after 2 to 4 hrs by JC-1 staining based confocal microscopy; type: functional, cell-based
Outline: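 RT112 cells, 200000 per glass-bottom dish, plated overnight. Exposed to 200 μM for 45 min, then JC-1 added (final 10 μg/mL) for 15 min. Confocal live imaging, excitation 485 nm, emission 530 and 590 nm, every 15 min for 6 h. Red punctate staining taken as polarized mitochondria, green as depolarized. CCCP as positive control.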

NCI-H460 = assay: Growth inhibition of human NCI-H460 cells assessed as growth percent at 10 uM incubated for 48 hrs by sulforhodamine B assay relative to control; type: functional; settings: NCI-H460, 48 h, read-out: Activity
Hs-578T = assay: Growth inhibition of human Hs 578T cells assessed as growth percent at 10 uM incubated for 48 hrs by sulforhodamine B assay relative to control; type: functional; settings: read-out: Activity
LOX IMVI = assay: Growth inhibition of human LOXIMVI cells assessed as growth percent at 10 uM incubated for 48 hrs by sulforhodamine B assay relative to control; type: functional; settings: read-out: Activity
SW-620 = assay: Growth inhibition of human SW620 cells assessed as growth percent at 10 uM incubated for 48 hrs by sulforhodamine B assay relative to control; type: functional; settings: SW-620, 48 h, read-out: Activity

## [Br-].[Br-].c1ccc([P+](CCCc2n(Cc3ccc4ccccc4c3)c3ccccc3[n+]2Cc2ccc3ccccc3c2)(c2ccccc2)c2ccccc2)cc1
COLO 205
  growth at 10 µM: 44.7%
J82
  inhibition: Active
U-251
  growth at 10 µM: 46.5%
T47D
  growth at 10 µM: 56.9%
OVCAR-4
  growth at 10 µM: 74.4%
A498
  growth at 10 µM: 67.2%
NCI/ADR-RES
  growth at 10 µM: 83.7%
NCI-H522
  growth at 10 µM: 60.2%
HCC 2998
  growth at 10 µM: 53.9%
TCC-SUP
  GI50: 240 µM
SNB-19
  growth at 10 µM: 38.5%
RT-112 [1]
  GI50: 200 µM
UMUC3
  GI50: 80 µM
SNB-75
  growth at 10 µM: 91%
Mus musculus
  Activity: Active
HCT-15
  growth at 10 µM: 85.5%
RT-112 [2]
  inhibition of growth at 1000 µM: 100%
[3]
  Activity: Non-Toxic
MDA-MB-468
  growth at 10 µM: 34.5%
UACC-62
  growth at 10 µM: 37.8%
RT-4
  growth inhibition (GI): Active
SK-MEL-28
  growth at 10 µM: 37.1%
KM12
  growth at 10 µM: 32.2%
RT-112 [4]
  Activity: Active
NCI-H460
  growth at 10 µM: 34.8%
Hs-578T
  growth at 10 µM: 68.6%
LOX IMVI
  growth at 10 µM: 13.8%
SW-620
  growth at 10 µM: 35.2%
